Measured values published in paper PMC9321909 (British Journal of Haematology, 2022).
“Also recorded” adds a separate entry of the source.

Assays:
[1] = assay type: in vivo, human (Chinese patients)
[2] = Safety: treatment-emergent adverse events, NCI CTCAE v4.03; assay type: in vivo, human (Chinese patients)
Method in brief: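 Patients took oral test compound at 320 mg QD or 160 mg BID until progression or unacceptable toxicity. AEs were graded per NCI CTCAE v4.03, and treatment-emergent AEs were summarized. AEs of special interest included haemorrhage, atrial fibrillation/flutter, hypertension, second primary malignancies, tumour lysis syndrome, infections and cytopenias. Percentages use patients receiving ≥1 dose as the denominator.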

With `C=CC(=O)N1CCC([C@@H]2CCNc3c(C(N)=O)c(-c4ccc(Oc5ccccc5)cc4)nn32)CC1` [zanubrutinib] the half-life ([1]; human, plasma, oral) was 2.3 to 3.4 h, the “time of C max post dose” value ([1]; oral 160 mg and 320 mg doses) was ~ 2 h and the “Anaemia, TEAE any grade” value ([2]; 160 mg BID (n = 34)) was 12 (35.3) n (%). The “Anaemia, grade ≥ 3 TEAE” value ([2]; 160 mg BID (n = 34)) was 4 (11.8) n (%), the “Atrial fibrillation/flutter, any grade TEAE of special interest” value ([2]; 160 mg BID (n = 34)) was 0 (0.0) n (%) and the “Cough, TEAE any grade” value ([2]; 160 mg BID (n = 34)) was 5 (14.7) n (%). The “Cytopenias: Anaemia, any grade TEAE of special interest” value (from here on “Cytopenias: Anaemia, any grade TEAE”) ([2]; 160 mg BID (n = 34)) was 14 (41.2) n (%), the “Cytopenias: Neutropenia, any grade TEAE of special interest” value (“Cytopenias: Neutropenia, any grade TEAE” below) ([2]; 160 mg BID (n = 34)) was 18 (52.9) n (%) and the “Cytopenias: Thrombocytopenia, any grade TEAE of special interest” value (shortened to “Cytopenias: Thrombocytopenia”) ([2]; 160 mg BID (n = 34)) was 9 (26.5) n (%). For the same molecule, the “Haemorrhage, any grade TEAE of special interest” value ([2]; 160 mg BID (n = 34)) was 11 (32.4) n (%), the “Hematuria, TEAE any grade” value ([2]; 160 mg BID (n = 34)) was 6 (17.6) n (%) and the “Hypertension, any grade TEAE of special interest” value (from here on “Hypertension, any grade TEAE”) ([2]; 160 mg BID (n = 34)) was 0 (0.0) n (%). The “Hyperuricemia, TEAE any grade” value ([2]; 160 mg BID (n = 34)) was 6 (17.6) n (%), the “Infections, any grade TEAE of special interest” value (“Infections, any grade TEAE” for short) ([2]; 160 mg BID (n = 34)) was 19 (55.9) n (%) and the “Major haemorrhage, any grade TEAE of special interest” value (shortened to “Major haemorrhage, any grade TEAE”) ([2]; 160 mg BID (n = 34)) was 1 (2.9) n (%). For the same molecule, the “Neutropenia, grade ≥ 3 TEAE” value ([2]; 160 mg BID (n = 34)) was 4 (11.8) n (%), the “Neutrophil count decreased, TEAE any grade” value ([2]; 160 mg BID (n = 34)) was 17 (50.0) n (%) and the “Neutrophil count decreased, grade ≥ 3 TEAE” value ([2]; 160 mg BID (n = 34)) was 6 (17.6) n (%). The “Patients with ≥1 TEAE of special interest, any grade” value (shortened to “Patients with ≥1 TEAE”) ([2]; 160 mg BID (n = 34)) was 30 (88.2) n (%), the “Patients with ≥1 any‐grade TEAE” value ([2]; 160 mg BID (n = 34)) was 33 (97.1) n (%) and the “Patients with ≥1 grade 3 or higher TEAE” value ([2]; 160 mg BID (n = 34)) was 18 (52.9) n (%). The “Platelet count decreased, TEAE any grade” value ([2]; 160 mg BID (n = 34)) was 8 (23.5) n (%), the “Platelet count decreased, grade ≥ 3 TEAE” value ([2]; 160 mg BID (n = 34)) was 1 (2.9) n (%) and the “Pneumonia, TEAE any grade” value ([2]; 160 mg BID (n = 34)) was 6 (17.6) n (%). The “Pneumonia, grade ≥ 3 TEAE” value ([2]; 160 mg BID (n = 34)) was 3 (8.8) n (%), the “Rash, TEAE any grade” value ([2]; 160 mg BID (n = 34)) was 8 (23.5) n (%) and the “Second primary malignancies, any grade TEAE of special interest” value ([2]; 160 mg BID (n = 34)) was 0 (0.0) n (%). The “Thrombocytopenia, grade ≥ 3 TEAE” value ([2]; 160 mg BID (n = 34)) was 1 (2.9) n (%), the “Tumour lysis syndrome, any grade TEAE of special interest” value (“Tumour lysis syndrome, any grade TEAE” for short) ([2]; 160 mg BID (n = 34)) was 0 (0.0) n (%) and the “Upper respiratory tract infection, TEAE any grade” value ([2]; 160 mg BID (n = 34)) was 10 (29.4) n (%). The “Upper respiratory tract infection, grade ≥ 3 TEAE” value ([2]; 160 mg BID (n = 34)) was 2 (5.9) n (%), the “Weight increased, TEAE any grade” value ([2]; 160 mg BID (n = 34)) was 5 (14.7) n (%) and the “White blood cell count decreased, TEAE any grade” value ([2]; 160 mg BID (n = 34)) was 11 (32.4) n (%). For the same molecule, the “White blood cell count decreased, grade ≥ 3 TEAE” value ([2]; 160 mg BID (n = 34)) was 1 (2.9) n (%), the “White blood cell count increased, grade ≥ 3 TEAE” value (from here on “White blood cell count increased”) ([2]; 160 mg BID (n = 34)) was 2 (5.9) n (%) and the “Anaemia, TEAE any grade” value ([2]; 320 mg QD (n = 10)) was 4 (40.0) n (%). For the same molecule, the “Anaemia, grade ≥ 3 TEAE” value ([2]; 320 mg QD (n = 10)) was 1 (10.0) n (%), the “Atrial fibrillation/flutter, any grade TEAE of special interest” value ([2]; 320 mg QD (n = 10)) was 0 (0.0) n (%) and the “Cough, TEAE any grade” value ([2]; 320 mg QD (n = 10)) was 3 (30.0) n (%). For the same molecule, the “Cytopenias: Anaemia, any grade TEAE” value ([2]; 320 mg QD (n = 10)) was 4 (40.0) n (%), the “Cytopenias: Neutropenia, any grade TEAE” value ([2]; 320 mg QD (n = 10)) was 7 (70.0) n (%) and the “Cytopenias: Thrombocytopenia” value ([2]; 320 mg QD (n = 10)) was 3 (30.0) n (%). For the same molecule, the “Haemorrhage, any grade TEAE of special interest” value ([2]; 320 mg QD (n = 10)) was 4 (40.0) n (%), the “Hematuria, TEAE any grade” value ([2]; 320 mg QD (n = 10)) was 3 (30.0) n (%) and the “Hypertension, any grade TEAE” value ([2]; 320 mg QD (n = 10)) was 1 (10.0) n (%). The “Hyperuricemia, TEAE any grade” value ([2]; 320 mg QD (n = 10)) was 3 (30.0) n (%), the “Infections, any grade TEAE” value ([2]; 320 mg QD (n = 10)) was 7 (70.0) n (%) and the “Major haemorrhage, any grade TEAE” value ([2]; 320 mg QD (n = 10)) was 0 (0.0) n (%). For the same molecule, the “Neutropenia, grade ≥ 3 TEAE” value ([2]; 320 mg QD (n = 10)) was 0 (0.0) n (%), the “Neutrophil count decreased, TEAE any grade” value ([2]; 320 mg QD (n = 10)) was 7 (70.0) n (%) and the “Neutrophil count decreased, grade ≥ 3 TEAE” value ([2]; 320 mg QD (n = 10)) was 5 (50.0) n (%). The “Patients with ≥1 TEAE” value ([2]; 320 mg QD (n = 10)) was 10 (100.0) n (%), the “Patients with ≥1 any‐grade TEAE” value ([2]; 320 mg QD (n = 10)) was 10 (100.0) n (%) and the “Patients with ≥1 grade 3 or higher TEAE” value ([2]; 320 mg QD (n = 10)) was 6 (60.0) n (%). For the same molecule, the “Platelet count decreased, TEAE any grade” value ([2]; 320 mg QD (n = 10)) was 2 (20.0) n (%), the “Platelet count decreased, grade ≥ 3 TEAE” value ([2]; 320 mg QD (n = 10)) was 1 (10.0) n (%) and the “Pneumonia, TEAE any grade” value ([2]; 320 mg QD (n = 10)) was 3 (30.0) n (%). For the same molecule, the “Pneumonia, grade ≥ 3 TEAE” value ([2]; 320 mg QD (n = 10)) was 0 (0.0) n (%), the “Rash, TEAE any grade” value ([2]; 320 mg QD (n = 10)) was 2 (20.0) n (%) and the “Second primary malignancies, any grade TEAE of special interest” value ([2]; 320 mg QD (n = 10)) was 0 (0.0) n (%). For the same molecule, the “Thrombocytopenia, grade ≥ 3 TEAE” value ([2]; 320 mg QD (n = 10)) was 1 (10.0) n (%), the “Tumour lysis syndrome, any grade TEAE” value ([2]; 320 mg QD (n = 10)) was 0 (0.0) n (%) and the “Upper respiratory tract infection, TEAE any grade” value ([2]; 320 mg QD (n = 10)) was 5 (50.0) n (%). For the same molecule, the “Upper respiratory tract infection, grade ≥ 3 TEAE” value ([2]; 320 mg QD (n = 10)) was 2 (20.0) n (%), the “Weight increased, TEAE any grade” value ([2]; 320 mg QD (n = 10)) was 3 (30.0) n (%) and the “White blood cell count decreased, TEAE any grade” value ([2]; 320 mg QD (n = 10)) was 3 (30.0) n (%). The “White blood cell count decreased, grade ≥ 3 TEAE” value ([2]; 320 mg QD (n = 10)) was 1 (10.0) n (%), the “White blood cell count increased” value ([2]; 320 mg QD (n = 10)) was 1 (10.0) n (%) and the “Anaemia, TEAE any grade” value ([2]; Total (N = 44)) was 16 (36.4) n (%). The “Anaemia, grade ≥ 3 TEAE” value ([2]; Total (N = 44)) was 5 (11.4) n (%), the “Atrial fibrillation/flutter, any grade TEAE of special interest” value ([2]; Total (N = 44)) was 0 (0.0) n (%) and the “Cough, TEAE any grade” value ([2]; Total (N = 44)) was 8 (18.2) n (%). The “Cytopenias: Anaemia, any grade TEAE” value ([2]; Total (N = 44)) was 18 (40.9) n (%), the “Cytopenias: Neutropenia, any grade TEAE” value ([2]; Total (N = 44)) was 25 (56.8) n (%) and the “Cytopenias: Thrombocytopenia” value ([2]; Total (N = 44)) was 12 (27.3) n (%). The “Haemorrhage, any grade TEAE of special interest” value ([2]; Total (N = 44)) was 15 (34.1) n (%), the “Hematuria, TEAE any grade” value ([2]; Total (N = 44)) was 9 (20.5) n (%) and the “Hypertension, any grade TEAE” value ([2]; Total (N = 44)) was 1 (2.3) n (%). For the same molecule, the “Hyperuricemia, TEAE any grade” value ([2]; Total (N = 44)) was 9 (20.5) n (%), the “Infections, any grade TEAE” value ([2]; Total (N = 44)) was 26 (59.1) n (%) and the “Major haemorrhage, any grade TEAE” value ([2]; Total (N = 44)) was 1 (2.3) n (%). The “Neutropenia, grade ≥ 3 TEAE” value ([2]; Total (N = 44)) was 4 (9.1) n (%), the “Neutrophil count decreased, TEAE any grade” value ([2]; Total (N = 44)) was 24 (54.5) n (%) and the “Neutrophil count decreased, grade ≥ 3 TEAE” value ([2]; Total (N = 44)) was 11 (25.0) n (%). For the same molecule, the “Patients with ≥1 TEAE” value ([2]; Total (N = 44)) was 40 (90.9) n (%), the “Patients with ≥1 any‐grade TEAE” value ([2]; Total (N = 44)) was 43 (97.7) n (%) and the “Patients with ≥1 grade 3 or higher TEAE” value ([2]; Total (N = 44)) was 24 (54.5) n (%). For the same molecule, the “Platelet count decreased, TEAE any grade” value ([2]; Total (N = 44)) was 10 (22.7) n (%), the “Platelet count decreased, grade ≥ 3 TEAE” value ([2]; Total (N = 44)) was 2 (4.5) n (%) and the “Pneumonia, TEAE any grade” value ([2]; Total (N = 44)) was 9 (20.5) n (%). The “Pneumonia, grade ≥ 3 TEAE” value ([2]; Total (N = 44)) was 3 (6.8) n (%), the “Rash, TEAE any grade” value ([2]; Total (N = 44)) was 10 (22.7) n (%) and the “Second primary malignancies, any grade TEAE of special interest” value ([2]; Total (N = 44)) was 0 (0.0) n (%). The “Thrombocytopenia, grade ≥ 3 TEAE” value ([2]; Total (N = 44)) was 2 (4.5) n (%), the “Tumour lysis syndrome, any grade TEAE” value ([2]; Total (N = 44)) was 0 (0.0) n (%) and the “Upper respiratory tract infection, TEAE any grade” value ([2]; Total (N = 44)) was 15 (34.1) n (%). The “Upper respiratory tract infection, grade ≥ 3 TEAE” value ([2]; Total (N = 44)) was 4 (9.1) n (%), the “Weight increased, TEAE any grade” value ([2]; Total (N = 44)) was 8 (18.2) n (%) and the “White blood cell count decreased, TEAE any grade” value ([2]; Total (N = 44)) was 14 (31.8) n (%). The “White blood cell count decreased, grade ≥ 3 TEAE” value ([2]; Total (N = 44)) was 2 (4.5) n (%), the “White blood cell count increased” value ([2]; Total (N = 44)) was 3 (6.8) n (%) and the “AEs leading to dose reduction” value ([2]; all 44 patients) was “no AEs leading to dose reduction”. The “neutrophil count decreased, most common adverse event (any grade)” value ([2]; all 44 patients) was 54.5%, the “neutrophil count decreased, most common grade 3 or higher AE” value ([2]; all 44 patients) was 25.0% and the “patients with AEs leading to dose interruption” value ([2]; all 44 patients) was 18.2%. For the same molecule, the “patients with AEs leading to treatment discontinuation” value ([2]; all 44 patients) was 4.5%, the “reports of second primary malignancies, tumour lysis syndrome, atrial fibrillation/flutter” value ([2]; all 44 patients) was “no reports” and the “grade of haemorrhagic events” value ([2]; all events except one non‐serious grade 3 purpura) was “grade 1–2; also recorded: grade 1 or 2”. The “dose‐limiting toxicity (DLT) events” value ([2]; part I, 160 mg BID and 320 mg QD) was “No DLT events”.
